TDP2 absorb – blocks human TDP2 phosphodiesterase activity; O95551; recombinant TDP2, T5PNP hydrolysis, p-nitrophenol absorbance 415 nm; inhibition, % at 12.8 µM; hit rate 0.34% among 370,000; AID 720702;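 active = inhibition above the mean of all tested compounds plus 3 SD, set per campaign, cut at about 25% in these data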;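 also: 0% = DMSO with enzyme and 100% = buffer with substrate but no TDP2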
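Test system: Human TDP2 enzyme | Reagent: 5 mM T5PNP | Compound dosing: 12.8 µM single point, 1% DMSO | Incubation: Enzyme reaction with compound for 2 h at 37 °C | Technique: p-Nitrophenol epi absorbance | Read-out: % inhibition relative to enzyme-containing and enzyme-free wells | Benchmarks: High control without enzyme, low control DMSO plus TDP2 | Replicates: Singlicate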
MBD2 inh – inhibitors of human MBD2 binding to methylated oligonucleotide; Q9UBB5; TR-FRET; inhibition, % at 4.4 µM; hit rate 0.31% among 370,000; AID 686964; in the data active = inhibition above about 13%
Target sequence (Q9UBB5 whole entry, looked up): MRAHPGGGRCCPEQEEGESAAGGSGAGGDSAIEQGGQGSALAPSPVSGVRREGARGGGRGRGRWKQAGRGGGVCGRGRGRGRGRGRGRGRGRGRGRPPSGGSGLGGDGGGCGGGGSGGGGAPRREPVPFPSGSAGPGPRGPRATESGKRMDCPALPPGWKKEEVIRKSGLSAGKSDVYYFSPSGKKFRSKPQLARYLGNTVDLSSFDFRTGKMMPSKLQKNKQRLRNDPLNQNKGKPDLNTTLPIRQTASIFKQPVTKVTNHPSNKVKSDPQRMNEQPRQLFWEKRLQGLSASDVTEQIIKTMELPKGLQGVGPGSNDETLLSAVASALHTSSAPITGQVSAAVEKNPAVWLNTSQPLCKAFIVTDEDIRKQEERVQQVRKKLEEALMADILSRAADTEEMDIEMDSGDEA
LEDGF integ inh – blocks HIV-1 LEDGF/p75-dependent DNA integration; TR-FRET IN-LEDGF/p75 DNA integration, Eu/Cy5; inhibition, % at 3.7 µM; hit rate 0.64% among 370,000;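 active = inhibition above the screen-wide mean plus 3 SD, cut at about 13% in these data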;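 also: signal is the Cy5 over europium emission ratio at 671 and 618 nm; 0% = plate median of compound wells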
Rin1 Abl inh – blocks binding of human Rin1 to Abl; inhibition, % at 7.35 µM; hit rate 0.4% among 360,000; P00519+Q13671; TR-FRET Rin1/Abl binding, biochemical; in the data active = inhibition above about 5%, passing the limit was not always enough
UHRF1 MBD2 ctr – UHRF1 methyl-DNA binding inhibition; AID 687016; inhibition, % at 4.4 µM; hit rate 0.75% among 370,000; Q96T88; UHRF1 binding to methylated oligo, TR-FRET; in the data active = inhibition above about 21%;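 also: UHRF1 SRA domain binding a hemimethylated CpG hairpin DNA probe; 0% = median of test compound wells and 100% = reference inhibitor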
Rin1-Abl confirm – Rin1-Abl interaction inhibition confirmation; shares compounds with Rin1 Abl inh; TR-FRET Rin1-Abl binding, purified proteins; inhibition, % at 7.35 µM; hit rate 49% among 1,300; AID 602124
GFP quench – counter-screen for Rin1-Abl inhibitors: GFP fluorescence quenchers | hit rate 8.5% among 1,300 | inhibitors/quenchers counterscreen | shares compounds with Rin1 Abl inh | inhibition, % at 6.75 µM;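 also: ABL1-eGFP fusion protein alone without its partner RIN1-SBP; 0% = protein with vehicle and 100% = wells lacking protein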
GFP quench DR – GFP fluorescence interference dose response. AID 602182. GFP fluorescence interference/quenching counterscreen. shares compounds with Rin1 Abl inh. 230 tested, under 10 active. IC50, µM; call rule not given here;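 also: ABL1-eGFP fusion protein alone without its RIN1 binding partner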
* marks the source's active call; other numbers are inactive results; · = not tested or not shown. An excerpt weighted towards active compounds, which were near 1.9% of everything screened. Rule as the data show it, unless noted: active = inhibition above about 6.5%; inactive = the rest.

SMILES | TDP2 absorb | MBD2 inh | LEDGF integ inh | Rin1 Abl inh | UHRF1 MBD2 ctr | Rin1-Abl confirm | GFP quench | others
CC(C)(C)c1ccc(OCc2ccc(C(=O)N/N=C/c3ccc(O)c(O)c3)cc2)cc1 | -3 | 1 | 0 | 8.2* | -2 | 8.8* | 2
COc1ccc(N2CCN(C(=O)CSc3nnc(-c4cccnc4)n3-c3ccccc3)CC2)cc1 | -7 | 1 | -3 | 8.1* | 0 | 5 | 0
COc1ccccc1NCC(=O)Nc1cc(S(=O)(=O)N2CCOCC2)ccc1N1CCOCC1 | 0 | 1 | 3 | 9.2* | -3 | 8.2* | 2
Cc1cc(OC(C)CCN2CCC(C(O)(c3ccccc3)c3ccccc3)CC2)ccc1Br (configuration not stated) | 0 | -6 | 0 | · | -2 | · | ·
COc1cccc(CN(CC(=O)NCC2CCCO2)C(=O)CNS(=O)(=O)c2ccccc2)c1 (configuration not stated) | -6 | -5 | -6 | 4 | 2 | · | ·
Cc1nn(Cc2ccccc2Cl)c(C)c1NC(=O)c1noc2c1CCCCC2 | -4 | 7 | -1 | -4 | 5 | · | ·
Cc1ccccc1CN1[C@@H](C)[C@H](c2ccccc2)Oc2cccc(N3CCCC(C)C3)c2S1(=O)=O (some centres not stated) | -2 | 1 | -2 | · | -2 | · | ·
O=C(CSc1ccc(Cl)cc1)Nc1ccccc1 | -7 | 10 | -6 | 4 | 4 | · | ·
CC[C@]12c3[nH]c4ccc(Cl)cc4c3CCN1C(=O)[C@@H](CC(=O)NCC13CC4CC(CC(C4)C1)C3)C[C@@H]2C(=O)N1CCN(C(=O)c2ccco2)CC1 | -3 | 8 | 0 | 21* | 5 | 16* | -1
CCOC(=O)c1ccc(NC(=O)COc2ccccc2CNCCc2ccccc2)cc1 | 5 | 0 | -3 | 19* | 0 | 24* | 1 | GFP quench DR=>68
O=S1(=O)c2ccc(N3CCCC3)cc2Oc2ccccc2CN1Cc1cn(Cc2cccc(F)c2)nn1 | 0 | 2 | -3 | · | 1 | · | ·
COc1cccc(/C=C/C(=O)NCc2cn3cc(Cl)ccc3n2)c1 | -5 | -3 | -2 | 5.2* | -4 | 2 | -1
COC(=O)C1CN(Cc2cn(Cc3ccc(C)cc3)nn2)CCS(=O)(=O)N1Cc1ccc(OC)cc1 (configuration not stated) | 2 | 1 | 0 | · | 2 | · | ·
CCN(CC)c1ccc2cc(C(=O)NNC(=O)c3ccc(S(=O)(=O)N4CCCCC4)cc3)c(=O)oc2c1 | 2 | 0 | 0 | 4.7* | 2 | -1 | -1
Cc1nn(-c2ccccc2)c2c1C(c1ccncc1)C(C#N)=C(N)O2 (configuration not stated) | 5 | -1 | -3 | 5 | -6 | · | ·
CCNC(=O)CCc1nc(-c2ccc(C(C)C)cc2)no1 | 7 | 4 | 0 | · | -2 | · | ·
Oc1c(CN2CCOCC2)cc(COCc2ccccc2)c2cccnc12 | -14 | 2 | -7 | 11* | -5 | 3 | 1
CC1=NN(c2ccc(S(=O)(=O)O)cc2Cl)C(=O)C1 | 19 | -5 | 7 | 1 | -8 | · | ·
CC(C)(C)[C@H]1C=C(C(=O)N2CCN(Cc3ccccc3)CC2)O[C@@H](OCCCCO)C1 | 7 | 1 | 1 | 16* | -4 | 4 | 0
CCSC1=NSC2=NC(=O)/C(=C\c3coc4ccccc4c3=O)C(=N)N12 | -7 | 0 | 0 | 1 | -6 | · | ·
O=C(Nc1ccn(CCCN2CCC(N3CCOCC3)CC2)c(=O)n1)OCc1ccccc1 | 3 | -1 | 2 | 11* | -1 | 6.9* | -1
O=C(Oc1cccc2ccccc12)c1ccncc1 | 11 | -1 | -4 | 3 | -2 | · | ·
Cc1ccc2cc3c(NC(=O)c4cccnc4)nn(C)c3nc2c1 | 8 | -7 | 5 | 6.0* | -1 | 21* | 0
CCOC(=O)[C@]12CCCCC/C=C\1N(CCc1ccc(Cl)cc1)C(=O)[C@H]2CC(=O)N1CCCCC1 | 1 | -2 | -1 | · | 1 | · | ·
COc1ccc(CNC(=O)c2sc3nc(C)c(Cl)c(C)c3c2N)cc1 | 14 | -7 | 1 | · | -3 | · | ·
Cc1ccc(C(=O)N2CC(C)CC(C)C2)cc1NC1=NC2CS(=O)(=O)CC2S1 (configuration not stated) | 5 | -1 | -1 | 22* | 0 | 26* | 0 | GFP quench DR=>68

Screens as filed in PubChem.
